High-throughput results deposited in PubChem by several laboratories.
Rows were chosen to be rich in hits. Some 4.8% of all compounds tested hit in one or more screens of this group.
NF-kB expr up: raises NF-kB expression in human neuronal cells; NF-kB reporter expression; stronger effect = higher value; 1.6% of 190,000 active; fold change at 12.5 µM; in the data active means fold change above about 3.3
STAT1 act: increases IFN-gamma driven STAT1 reporter signal; NIH 3T3 STAT1-luciferase reporter, luminescence; 100% = IFN-gamma alone, no compound; activation (% of control), % at 5.5 µM; 2.6% of 200,000 active; AID 932;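 active means activation above the screen-wide mean activation plus 3 SD, cut at about 130% in these data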;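 further: raw ratio to IFN-gamma control signal so 100% means no change and 0% no light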
APP transl inh: APP translation inhibition; inhibition, % at 2 µM; AID 1285; SH-SY5Y APP 5'UTR-luciferase reporter, luminescence; 0.82% of 190,000 active;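 active means inhibition above a set limit, derived from the sample mean plus 3 SD, cut at about 45% in these data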
FLuc stim CS: affects firefly luciferase, flagging false hits in luciferase stimulation screens | P08659 | ATPlite luciferase biochemical, luminescence, 10 min; 0 = ATP-free wells, 1 = DMSO control | activation factor at 10 µM | AID 1027 | 200,000 tested, under 10 active;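 active means luciferase activation factor, scaled between plate controls, of at least 2 with compound at 10 µM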
Target sequence (P08659 whole entry, looked up): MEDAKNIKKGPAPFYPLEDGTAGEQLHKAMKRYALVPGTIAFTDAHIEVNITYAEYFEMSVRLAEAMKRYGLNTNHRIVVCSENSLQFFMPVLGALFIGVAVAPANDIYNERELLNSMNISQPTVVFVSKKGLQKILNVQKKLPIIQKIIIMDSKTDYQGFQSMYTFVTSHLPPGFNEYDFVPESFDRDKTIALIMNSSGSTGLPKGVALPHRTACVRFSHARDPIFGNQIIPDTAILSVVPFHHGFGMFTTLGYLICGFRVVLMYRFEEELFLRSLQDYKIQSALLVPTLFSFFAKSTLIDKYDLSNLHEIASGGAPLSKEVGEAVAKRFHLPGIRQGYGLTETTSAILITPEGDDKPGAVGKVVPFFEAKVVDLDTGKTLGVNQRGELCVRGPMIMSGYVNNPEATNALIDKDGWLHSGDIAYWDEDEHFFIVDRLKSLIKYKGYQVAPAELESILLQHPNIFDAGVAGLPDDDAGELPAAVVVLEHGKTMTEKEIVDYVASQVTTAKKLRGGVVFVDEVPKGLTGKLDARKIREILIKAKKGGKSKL
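Material: luciferase plus luciferin reagent, cell-free. Medium: PBS buffer for ATP. Also added: ATP substrate, dispensed from a 10.24 µM working solution in PBS. Doses: test compounds dosed from 2 mM stocks in 100% DMSO. Incubation: 10 min post-reagent at room temperature. Technique: light output (luminescence). Read-out basis: luminescence gain marking luciferase activators.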
FLuc inhib CS: Photinus pyralis luciferase inhibition counter-screen | ATPLite firefly luciferase biochemical luminescence, 10 min | inhibition, % at 10 µM | 1.5% of 200,000 active | AID 1006;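 active means inhibition above about 50% when tested at 10 µM, limit read from the data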
APP 5'UTR act: activates APP 5'UTR luciferase reporter. SH-SY5Y APP 5'UTR luciferase reporter, luminescence; zero percent = DMSO vehicle wells. 1% of 190,000 active. AID 1276. activation, % at 2 µM;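 active means activation above a set limit, based on mean plus 3 SD of controls, cut at about 140% in these data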
* marks the source's active call; other numbers are inactive results; . = not tested or not shown.

SMILES	NF-kB expr up	STAT1 act	APP transl inh	FLuc stim CS	FLuc inhib CS	APP 5'UTR act
O=[N+]([O-])c1ccc(/C=N/N/C(=N/c2ccccn2)c2ccccn2)cc1	1.7	135*	-26	0.8	23	26
CCOc1ccc(-c2cc(C(=O)N3CCN(C)CC3)c3ccccc3n2)cc1	2	117	-37	0.2	83*	37
CCO[C@@H]1OC(C(=O)NCc2ccccc2)=C[C@H](c2coc3ccccc3c2=O)[C@H]1CCCO	1.2	106	24	1	-3	-24
Cc1cc(C(=O)NC2=NCCS2)cs1	2.6	126	-74	0.7	35	74
C/C(=N\OC(=O)c1ccccc1F)c1nccs1	1.1	94	18	0.2	85*	-18
CCOc1cc(C=C2C(=O)c3ccccc3C2=O)ccc1OCC(=O)Nc1ccc(C)cc1	0.77	104	-7	1.1	-5	7
COc1ccc(OC)c(C(=O)c2ccc(C(=O)c3cc(OC)ccc3OC)cc2)c1	0.96	99	-1	1.1	-8	1
CS(=O)(=O)N1N=C(c2ccccc2)CC1c1ccc2c(c1)OCO2 (configuration not stated)	2	137*	0	1	3	0
O=C(CCCN1C(=O)c2cccc3cccc(c23)C1=O)Nc1ccon1	0.96	105	4	1.1	-8	-4
CCCCOC(=O)CSc1n[nH]c(=O)[nH]c1=O	0.99	108	2	1	3	-1
CSc1ccccc1NC(=O)CN(C)Cc1cc(=O)n2ccsc2n1	1.4	93	14	1.1	-7	-14
C#CCOc1ccc(C2C3=C(COC3=O)Nc3cc4c(cc32)OCO4)cc1OC (configuration not stated)	.	110	95*	1	-3	-95
CC1CCCN(C(=O)CSc2cnc3ccccc3n2)C1 (configuration not stated)	1.9	116	-2	1	2	2
CC(C)Oc1ccccc1C1Nc2ccccc2C(=O)N1c1ccc2c(c1)OCCO2 (configuration not stated)	4.6*	116	-150	0.9	7	150*
COc1ccc(C2=NN(C(=O)CCC(=O)O)C(c3cccs3)C2)cc1 (configuration not stated)	1.3	103	-11	1	1	11
Cc1cccc(-c2nnc(-c3ccccc3)o2)c1	3.2	132*	-88	0.6	36	89
c1ccc2sc(-c3ccc4c(c3)OCO4)nc2c1	6.3*	96	-168	0.1	89*	168*
C=CCn1c(C)cc(C2=NNC(=Nc3ccc(C)cc3)SC2)c1C	0.92	121	-14	1	2	14
CC(C)CCN(C(=O)CNC(=O)c1ccco1)C(C(=O)NC1CCCCC1)c1ccco1 (configuration not stated)	0.32	95	0	1.1	-8	0
Clc1ccc2[nH]c(-c3ccccc3)cc2c1	3.9*	138*	-119	1	1	119
Cc1cc(N/N=C/c2ccc(O)cc2O)nc(-c2ccccc2O)n1	0.69	121	56*	0.4	64*	-56
Cc1[nH]n(-c2ccc([N+](=O)[O-])cc2)c(=O)c1C=NCC1CCCO1 (configuration not stated)	2	135*	-7	1	-2	7
CCOc1cc(C(=O)N/N=C(\C)Cc2ccc(OC)cc2)cc(OCC)c1OCC	0.93	100	86*	1	0	-87
O=C(NC1=NCCS1)Nc1ccccc1	2.5	135*	-53	0.6	42	53
CC1CCN(CCCOc2ccc(OCc3ccccc3)cc2)CC1	5.1*	109	-6	1.1	-6	7
SMILES	NF-kB expr up	STAT1 act	APP transl inh	FLuc stim CS	FLuc inhib CS	APP 5'UTR act
CCN(CC)c1ccc(N=Cc2ccccc2[N+](=O)[O-])cc1	1	97	0	0.3	66*	0
CCOc1ccc(-c2nc(CCl)cs2)cc1	3.8*	116	-48	0.3	70*	48
COc1ccc(CN=C2Nc3ccccc3CS2)cc1	6.7*	126	-200	0.5	53*	200*
COc1ccc(-c2cn3ccccc3n2)cc1[N+](=O)[O-]	1	144*	-104	0.2	79*	104
COC(c1ccccc1)c1nnc(CCC(=O)N(C)C(C2CC2)C2CC2)o1 (configuration not stated)	2.6	131*	-44	1	-5	44
Cn1c(SCC(=O)N2CCCC2)nnc1-c1ccc(S(=O)(=O)N2CCCC2)cc1	0.95	95	-13	1.1	-9	13
